Several values for one entry are separate records, joined by “and”; a condition that tells them apart may be missing. Equal values may be shown once.
System: HEK-293T
Assay: Multiplex assay against HEK293T
Assay type: toxicity, cell-based
Conditions: human
Procedure, shortened: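 Tubulin, mitochondrial-mass and membrane-permeability phenotypes are per cents of healthy-nucleus cells. Cells were gated by CellPathfinder machine learning into Hoechst high-intensity objects or normal cells, normal cells into healthy, pyknosed or fragmented nuclei, and pyknosed cells into mitotic or apoptotic. Before that, live cells stained at seeding with Hoechst33342, BioTracker Green Microtubule Cytoskeleton Dye, MitoTracker Red and Annexin V Alexa Fluor 680 were imaged on a CQ1 microscope at 37°C and 5% CO2 after compound addition.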

[1] = 12 h, 1 µM, compound concentration 1 uM
[2] = 12 h, 10 µM, compound concentration 10 uM
[3] = 24 h, 1 µM, compound concentration 1 uM
[4] = 24 h, 10 µM, compound concentration 10 uM
[5] = 48 h, 1 µM, compound concentration 1 uM
[6] = 48 h, 10 µM, compound concentration 10 uM

## CN1CCC(C(=O)c2cccc(NC(=O)c3c(F)cc(F)cc3F)n2)CC1
[1]
  Population Apoptotic (%): 32% and 52%
  Population Fragmented Nuclei (%): 5%
  Population Healthy Nuclei (%): 82%
  Population Hoechst High Intensity Objects (%): 8% and 7%
  Population Membrane Permeable-Phenotype (%): 0%
  Population Mitochondria Different-Phenotype (%): 51% and 59%
  Population Mitotic Cells (%): 67% and 47%
  Population Normal (%): 91% and 92%
  Population Pyknosed Nuclei (%): 11% and 12%
  Population Tubulin-Different-Phenotype (%): 31% and 20%
  Total Cell Count: 396 and 352
[2]
  Population Apoptotic (%): 52% and 53%
  Population Fragmented Nuclei (%): 6%
  Population Healthy Nuclei (%): 80%
  Population Hoechst High Intensity Objects (%): 8% and 10%
  Population Membrane Permeable-Phenotype (%): 1% and 0%
  Population Mitochondria Different-Phenotype (%): 55% and 77%
  Population Mitotic Cells (%): 47% and 46%
  Population Normal (%): 91% and 89%
  Population Pyknosed Nuclei (%): 12% and 13%
  Population Tubulin-Different-Phenotype (%): 50%
  Total Cell Count: 445 and 401
[3]
  Population Apoptotic (%): 26% and 42%
  Population Fragmented Nuclei (%): 11% and 8%
  Population Healthy Nuclei (%): 74% and 83%
  Population Hoechst High Intensity Objects (%): 4% and 3%
  Population Membrane Permeable-Phenotype (%): 0%
  Population Mitochondria Different-Phenotype (%): 30% and 39%
  Population Mitotic Cells (%): 73% and 57%
  Population Normal (%): 95% and 96%
  Population Pyknosed Nuclei (%): 13% and 7%
  Population Tubulin-Different-Phenotype (%): 20% and 17%
  Total Cell Count: 504 and 478
[4]
  Population Apoptotic (%): 25% and 52%
  Population Fragmented Nuclei (%): 10% and 8%
  Population Healthy Nuclei (%): 76% and 81%
  Population Hoechst High Intensity Objects (%): 6% and 8%
  Population Membrane Permeable-Phenotype (%): 0%
  Population Mitochondria Different-Phenotype (%): 48% and 64%
  Population Mitotic Cells (%): 75% and 47%
  Population Normal (%): 93% and 91%
  Population Pyknosed Nuclei (%): 13% and 9%
  Population Tubulin-Different-Phenotype (%): 41% and 34%
  Total Cell Count: 583 and 467
[5]
  Population Apoptotic (%): 22% and 34%
  Population Fragmented Nuclei (%): 11% and 9%
  Population Healthy Nuclei (%): 80% and 84%
  Population Hoechst High Intensity Objects (%): 3%
  Population Membrane Permeable-Phenotype (%): 1%
  Population Mitochondria Different-Phenotype (%): 19% and 24%
  Population Mitotic Cells (%): 77% and 65%
  Population Normal (%): 96%
  Population Pyknosed Nuclei (%): 7% and 5%
  Population Tubulin-Different-Phenotype (%): 12% and 10%
  Total Cell Count: 884 and 692
[6]
  Population Apoptotic (%): 30% and 28%
  Population Fragmented Nuclei (%): 13% and 10%
  Population Healthy Nuclei (%): 79% and 81%
  Population Hoechst High Intensity Objects (%): 4% and 7%
  Population Membrane Permeable-Phenotype (%): 0%
  Population Mitochondria Different-Phenotype (%): 35% and 42%
  Population Mitotic Cells (%): 69% and 71%
  Population Normal (%): 95% and 92%
  Population Pyknosed Nuclei (%): 7%
  Population Tubulin-Different-Phenotype (%): 23% and 25%
  Total Cell Count: 803 and 671

## COc1c(C)cc(NC(=O)c2nn(Cc3ccc(F)cc3)c3c2CN(C(=O)c2ccc[nH]2)C[C@]3(C)C(N)=O)cc1C
[1]
  Population Apoptotic (%): 42% and 38%
  Population Fragmented Nuclei (%): 6% and 7%
  Population Healthy Nuclei (%): 79% and 75%
  Population Hoechst High Intensity Objects (%): 7% and 5%
  Population Membrane Permeable-Phenotype (%): 0%
  Population Mitochondria Different-Phenotype (%): 51% and 58%
  Population Mitotic Cells (%): 57% and 61%
  Population Normal (%): 92% and 94%
  Population Pyknosed Nuclei (%): 13% and 17%
  Population Tubulin-Different-Phenotype (%): 36% and 29%
  Total Cell Count: 426 and 304
[2]
  Population Apoptotic (%): 67% and 59%
  Population Fragmented Nuclei (%): 4% and 6%
  Population Healthy Nuclei (%): 77% and 71%
  Population Hoechst High Intensity Objects (%): 13%
  Population Membrane Permeable-Phenotype (%): 0%
  Population Mitochondria Different-Phenotype (%): 90% and 95%
  Population Mitotic Cells (%): 32% and 40%
  Population Normal (%): 86%
  Population Pyknosed Nuclei (%): 17% and 21%
  Population Tubulin-Different-Phenotype (%): 62% and 63%
  Total Cell Count: 383 and 285
[3]
  Population Apoptotic (%): 21% and 51%
  Population Fragmented Nuclei (%): 7% and 5%
  Population Healthy Nuclei (%): 80% and 86%
  Population Hoechst High Intensity Objects (%): 4%
  Population Membrane Permeable-Phenotype (%): 0%
  Population Mitochondria Different-Phenotype (%): 30% and 43%
  Population Mitotic Cells (%): 78% and 48%
  Population Normal (%): 95%
  Population Pyknosed Nuclei (%): 12% and 7%
  Population Tubulin-Different-Phenotype (%): 24% and 16%
  Total Cell Count: 574 and 422
[4]
  Population Apoptotic (%): 53% and 67%
  Population Fragmented Nuclei (%): 6% and 5%
  Population Healthy Nuclei (%): 73% and 74%
  Population Hoechst High Intensity Objects (%): 11% and 15%
  Population Membrane Permeable-Phenotype (%): 0%
  Population Mitochondria Different-Phenotype (%): 91% and 92%
  Population Mitotic Cells (%): 46% and 32%
  Population Normal (%): 88% and 84%
  Population Pyknosed Nuclei (%): 19%
  Population Tubulin-Different-Phenotype (%): 61% and 56%
  Total Cell Count: 403 and 313
[5]
  Population Apoptotic (%): 21% and 39%
  Population Fragmented Nuclei (%): 11% and 12%
  Population Healthy Nuclei (%): 81%
  Population Hoechst High Intensity Objects (%): 2% and 3%
  Population Membrane Permeable-Phenotype (%): 1%
  Population Mitochondria Different-Phenotype (%): 25% and 28%
  Population Mitotic Cells (%): 78% and 60%
  Population Normal (%): 97% and 96%
  Population Pyknosed Nuclei (%): 6%
  Population Tubulin-Different-Phenotype (%): 18% and 9%
  Total Cell Count: 920 and 652
[6]
  Population Apoptotic (%): 60% and 80%
  Population Fragmented Nuclei (%): 8% and 9%
  Population Healthy Nuclei (%): 76% and 81%
  Population Hoechst High Intensity Objects (%): 14% and 10%
  Population Membrane Permeable-Phenotype (%): 0%
  Population Mitochondria Different-Phenotype (%): 93% and 90%
  Population Mitotic Cells (%): 39% and 19%
  Population Normal (%): 85% and 89%
  Population Pyknosed Nuclei (%): 15% and 9%
  Population Tubulin-Different-Phenotype (%): 66% and 59%
  Total Cell Count: 467 and 376

Reference: ChEMBL document CHEMBL5724801, “EUbOPEN Chemogenomics Library - Multiplex” (2024)
